According to ChEMBL document CHEMBL1121513, “Separation of potent central and renal dopamine agonist activity in substituted 6-chloro-2,3,4,5-tetrahydro-7,8-dihydroxy-1-phenyl-1H-3-benzazepines” (J Med Chem, 1980):

Assays:
Canis familiaris [1] = test: Effective Dose (ED15) required to decrease renal vascular resistance by 15% in anesthetized dogs administered intravenously; type: functional; conditions: Canis lupus familiaris, iv
Method in brief: (§1)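 Anesthetized dogs were surgically prepared for electromagnetic measurement of renal and iliac artery blood flow, carotid blood pressure, and ECG-triggered cardiometer heart rate. Drug was infused into an antecubital vein at cumulative, usually threefold increasing doses, 5 min per level. Renal vascular resistance was calculated as mean arterial pressure divided by mean blood flow, with a […] change needed for significance.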

Canis familiaris [2] = organism: Canis familiaris; test: Potency was expressed as the average maximum cumulative dose required to decrease renal vascular resistance by 15%; type: functional, Canis lupus familiaris; method in brief: as §1
Rattus norvegicus [3] = organism: Rattus norvegicus; test: Central dopaminergic activity was determined by testing compound for dopamine agonist activity mediated by adenylase cyclase in rat; type: functional, organism-based
Rattus norvegicus [4] = test: Central dopaminergic activity was determined by testing compound for its ability to produce contralateral rotation in lesioned rat after intracerebrally administration; type: functional
Rattus norvegicus [5] = test: Central dopaminergic activity was determined by testing compound for its ability to produce contralateral rotation in lesioned rat after ip administration; type: functional
[6] = Renal vasodilator activity was measured between ED20, measure of mean arterial blood pressure (MABP) test, and ED15 RVR.; type: functional
Method in brief: (§2)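 In anesthetized dogs with electromagnetic renal and iliac blood-flow probes, carotid pressure and ECG-triggered heart rate, drug was given as cumulative iv infusions rising about threefold every 5 min. Resistance was pressure divided by flow. Each ratio divides the dose giving a 30% IVR change, a 20% MABP rise or a 20% HR change by the RVR ED15.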

[7] = Renal vasodilator activity was measured between ED30, measure in iliac vascular resistance (IVR) test, and ED15 RVR; type: functional; method in brief: as §2
[8] = Renal vasodilator activity was measured between ED20, heart rate (HR) test, and ED15 RVR.; type: functional; method in brief: as §2
Canis familiaris [9] = test: Effective Dose (ED15) required to decrease renal vascular resistance by 15% in anesthetized dogs administered intravenously; d = increase in renal resistance were seen; type: functional, organism-based; conditions: Canis lupus familiaris; method in brief: as §1

| Structure (SMILES) | ED15 (Canis familiaris [1]) [µg/kg] | Average max (Canis familiaris [2]) [%] | EC50 (Rattus norvegicus [3]) [nM] | RD500 (Rattus norvegicus [4]) [µg/rat] | RD500 (Rattus norvegicus [5]) [µg/kg] | Selectivity ratio [6] | Selectivity ratio [7] | Selectivity ratio [8] | ED15 (Canis familiaris [9]) |
| --- | --- | --- | --- | --- | --- | --- | --- | --- | --- |
| Oc1cc2c(cc1O)C(c1ccccc1)CNCC2 (configuration not stated) [SKF-38393] | 31 | 19 | 80 | 0.18 | 700 | 10 | 15 |  |  |
| NCCc1ccc(O)c(O)c1 [DOPAMINE] | 2.7 | 36 | 3500 |  |  | 113 | 56 | 141 |  |
| Oc1ccc(C2CNCCc3c2cc(O)c(O)c3Cl)cc1 (configuration not stated) [FENOLDOPAM] | 0.3 | 59 | 18 | 0.5 | 10000 | >6072 | > 6070 | >6072 |  |
| Oc1ccc(C2CNCCc3cc(O)c(O)cc32)cc1 (configuration not stated) |  |  | 500 |  |  |  |  |  | Significant increases |
| Oc1cc2c(c(Cl)c1O)CCNCC2c1ccccc1 (configuration not stated) | 3.5 | 39 |  | 0.22 | 300 |  |  |  |  |
